Compounds with a hit are over-represented: about 1.8% of the library has one in this group of screens.
CHRM4 antagonist – antagonists of human muscarinic M4 receptor (CHRM4); P08173; CHO-hM4 cells, ACh EC80, Fluo-8 calcium fluorescence; inhibition, % at 3 µM; actives 0.73% (n = 360,000);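 active means inhibition above its plate's cutoff, the mean inhibition of sample wells plus 3 SD, cut at about 27% in these data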;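 further: 0% = acetylcholine EC80 with DMSO and 100% = DMSO without agonist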
Target sequence (P08173 whole entry, looked up): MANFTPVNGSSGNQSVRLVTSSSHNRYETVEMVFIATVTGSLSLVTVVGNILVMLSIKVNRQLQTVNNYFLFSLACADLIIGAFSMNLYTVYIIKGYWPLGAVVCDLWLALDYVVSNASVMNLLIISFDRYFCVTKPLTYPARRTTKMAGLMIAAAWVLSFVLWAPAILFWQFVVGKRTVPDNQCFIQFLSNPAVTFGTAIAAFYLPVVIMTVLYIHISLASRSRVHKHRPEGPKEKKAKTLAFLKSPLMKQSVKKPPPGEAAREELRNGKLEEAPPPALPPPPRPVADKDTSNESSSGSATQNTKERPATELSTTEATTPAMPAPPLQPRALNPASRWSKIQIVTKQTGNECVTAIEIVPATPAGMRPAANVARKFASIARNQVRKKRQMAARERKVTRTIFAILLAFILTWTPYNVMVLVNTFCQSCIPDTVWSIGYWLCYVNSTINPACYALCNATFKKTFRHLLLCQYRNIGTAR
CHRM5 antagonist – blocks acetylcholine activation of human M5 receptor; P08912; CHO-hM5 cells, Fluo-8 calcium fluorescence, ACh EC80; AID 624040; inhibition, % at 3 µM; actives 0.59% (n = 360,000);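 active means inhibition above a per-plate cutoff, the mean of that plate's test compounds plus 3 SD, cut at about 27% in these data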;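 further: 0% = acetylcholine EC80 with DMSO and 100% = DMSO without agonist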
M4 PAM – CHRM4 positive allosteric modulation; CHO-K1 hM4/Gqi5, Fluo-8 calcium fluorescence, ACh EC20; 0% = ACh EC20, 100% = maximal ACh; activation, % at 3 µM; actives 0.4% (n = 360,000); AID 624126;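 active means activation above its plate's cutoff, the mean activation of sample wells plus 3 SD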
M5 PAM – positive allosteric modulators of human muscarinic M5 receptor | P08912 | CHO-K1 hM5, Fluo-8 calcium, ACh EC20 PAM; 0% = ACh EC20, 100% = ACh EC100 | activation, % at 3 µM | actives 0.3% (n = 360,000);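 active means activation above the run cutoff, the mean activation of all test compounds plus 3 SD, cut at about 18% in these data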
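Assay system – human M5 receptor in CHO-K1 cells · Read-out – % activation, ACh-normalized · Technique – Fluo-8 calcium fluorescence · Dosing – single-point, 3 µM nominal · Incubation – Fluo-8 loading 80 min at 37 °C plus 30 min room temperature · Repeats – singlicate, one well per test compound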
M5 ag – agonists of human muscarinic M5 receptor (CHRM5). activation, % at 3 µM. actives 0.19% (n = 360,000). CHO-K1 hM5 cells, Fluo-8 calcium fluorescence; 0% DMSO wells, 100% maximal acetylcholine response. AID 624037. P08912;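 active means activation above the run's mean over test compounds plus 3 SD, cut at about 23% in these data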;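 further: signal is peak over basal fluorescence ratio across the kinetic read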
M4 ag – CHRM4 agonism in calcium assay | P08173 | CHO-K1 hM4/Gqi5, Fluo-8 calcium fluorescence; vehicle 0%, full acetylcholine response 100% | activation, % at 3 µM | actives 0.14% (n = 360,000) | AID 624127;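 active means activation above the run mean over all test wells plus 3 SD, cut at about 32% in these data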;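 further: peak over basal fluorescence ratio per well then scaled between controls; 0% = DMSO wells and 100% = acetylcholine at EC100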
Numbers without * were called inactive; ! = a repeat was not active.

SMILES	CHRM4 antagonist	CHRM5 antagonist	M4 PAM	M5 PAM	M5 ag	M4 ag
Cc1cccc(C)c1NC(=O)C(c1ccc(C(F)(F)F)cc1)n1c(=O)c(-c2ccccc2)nc2ccccc21 (configuration not stated)	0	-9	4	11	-2	3
CN1CCCC(OC(=O)c2ccccc2Br)C1 (configuration not stated)	-2	5	-8	-12	-24	1
COC(=O)C(C)NC(=O)c1cn(-c2ccccc2OC)c(=O)c2ccccc12 (configuration not stated)	13	10	-8	-3	-1	0
COc1cc2c(c(OC)c1OC)CC(=O)N(C)CC2	33*	-3	-31	-9	-7	1
C=CCN1C(=O)/C(=C/C=C2/N(CC)c3ccc(S(=O)(=O)N(C)C)cc3N2CC)SC1=S	0	-7	-11	-7	24*	5
CN(C)C(C)(C)C#CC(O)(c1ccccc1)c1ccccc1	53*	83*	-25	-33	-13	0
O=C(c1cc(Cl)cc(Cl)c1)N1CCC2CC1c1cc(N3CCCCC3)ccc12 (configuration not stated)	27*	13	-12	-18	-3	-2
O=C(NCc1ccc(F)cc1)NC(=O)c1ccc(Cl)cc1	5	7	6	-3	-4	1
Cc1cccc(C)c1-n1cccc1/C=C1\SC(=S)N(c2cccc(C(=O)O)c2)C1=O	-5	-4	-3	-6	-8	0
Fc1ccc2nncc(SCc3ccccc3Cl)c2c1	-8	6	-3	7	-5	-2
CCCCCCCCCCOC(=O)Cn1c(COc2ccccc2OC)[n+](C)c2ccccc21	58*	45*	-16	-30	-25	7
c1ccc(-n2nnc3ccccc32)cc1	81*	25	-15	-19	-2	-1
CCCn1c(=O)c2ccccc2n2c(SCC(=O)N3CCc4ccccc4C3)nnc12	-6	-5	11	4	-2	-3
CN(C)c1ccc(-c2csc(C(O)c3ccc(F)cc3)n2)cc1 (configuration not stated)	10	-5	-13	-17	30*	60*
Nc1ccc(CN2CCCCCC2)cc1	-2	3	-1	38*	-11	1
CC1(c2ccc(OC(F)F)cc2)NC(=O)N(CC(=O)Nc2ccc(S(N)(=O)=O)cc2)C1=O (configuration not stated)	4	1	-9	-7	-1	0
Cc1cc(C)cc(C(=O)N(CCc2ccccc2)C2CC3CCC(C2)N3C)c1 (configuration not stated)	-1	12	-2	-8	-8	2
C(=C\c1ccccc1)/CN1CCN(C(c2cccc3ccccc23)c2nnnn2Cc2ccccc2)CC1 (configuration not stated)	6	38*	-11	-22	-3	2
O=S(=O)(c1cc(Cl)ccc1Cl)N1CC2CCCN2c2ccc(C(F)(F)F)cc21 (configuration not stated)	45*	3	-24	-10	-5	-1
N#Cc1c(C(F)(F)F)cc(-c2ccco2)nc1SCc1ccncc1	25	26	-7	-5	0	16
CN(C(=O)c1cccc(NC(=O)Cc2ccc(NC(=O)C3CCN(C(=O)c4ccccc4)CC3)cc2)c1)C1CCCC1	-8	-2	0	-5	1	-1
Cc1ccccc1-c1nc(CS(=O)CC(=O)NCc2ccc3c(c2)OCO3)c(C)o1 (configuration not stated)	2	26	-1	-11	-5	6
CN1/C(=C\C(=O)COC(=O)c2ccco2)C(C)(C)c2ccccc21	-2	9	-7	0	-1	4
OC[C@@H]1CN(Cc2ccc(-c3ccccc3)cc2)C[C@H](n2cnc3c(Nc4ccccc4)ncnc32)O1	37*	22	-11	-15	3	21
CS(=O)(=O)c1ccc2nc(NC(=O)Nc3cccc(Cl)c3)sc2c1	16	32*	-6	-24	9	22
SMILES	CHRM4 antagonist	CHRM5 antagonist	M4 PAM	M5 PAM	M5 ag	M4 ag
CC(=O)Nc1ccc2c(c1)CCc1ccccc1-2	-20	-2	0	1	0	3
O=C(O)CSCC(=O)N1N=C2/C(=C/c3ccccc3)CCCC2C1c1ccccc1 (configuration not stated)	-40	1	16*	1	-2	1
O=c1ccc2cccc([N+](=O)[O-])c2[nH]1	4	4	-1	-1	1	0
CCOc1ccccc1C1c2[nH]c3ccccc3c2C[C@H]2C(=O)N(C3CCN(Cc4ccccc4)CC3)CC(=O)N12 (some centres not stated)	-4	16	-15	-4	-2	7
COc1ccc(C=C(C(C)=O)C(=O)c2ccccc2)cc1	13	8	-3	-1	-6	1
CN(C)CC(=O)N[C@@H]1CC[C@@H](CC(=O)NCCN2CCCCC2)O[C@@H]1CO	-9	-18	3	20*	0	1
O=c1ccn([C@@H]2O[C@H](CNCc3cccn3-c3ccncc3)[C@@H](O)[C@H]2O)c(=O)[nH]1	-7	4	10	6	2	1
CCn1c(/N=C/c2ccccc2O)nc2ccccc21	-13	6	5	12	-4	0
N/C(=N\OC(=O)c1cccc([N+](=O)[O-])c1)c1cccnc1	-3	6	25*	-4	1	5
C[n+]1c2cc(N)ccc2cc2ccc(N)cc21	27*!	19	-16	-9	44*	94*
O=C(C[C@H]1C/C=C/CC[C@H](Cc2ccc(F)cc2)C(=O)O[C@H](c2ccccc2)CNC1=O)NCCO	2	5	2	-3	-1	1
CCn1cc(C(=O)N(C)c2cc(C)ccc2OC)c2cc(OC)c(OC)cc2c1=O	-10	6	2	0	-2	3
O=[N+]([O-])c1ccccc1S(=O)(=O)N1CCN(C2CCN(Cc3ccccc3)CC2)CC1	29*	16	-14	-11	-9	1
CN(C)CCC(=O)C(Cc1ccccc1)c1ccccc1 (configuration not stated)	35*	5	-15	-19	-18	4
O=C(CN1N=C(c2ccccc2)CCC1=O)NCc1cccs1	2	5	0	3	-1	2
CCCCCCCn1c2c(c(=N)c3ccccc31)CCC2	4	27*	-8	-9	-16	2
O=C(NCc1cccs1)c1ccc2sc([C@@H]3O[C@H](CO)[C@H](O)[C@H](O)[C@H]3O)nc2c1	-14	-7	16*	7	1	1

Source: PubChem BioAssay (The Scripps Research Institute Molecular Screening Center)
